For one series, the target named is Tubulin. As to the kind of experiment: Inhibition of tubulin polymerization (unknown origin). Type of series: cell-based, Homo sapiens.
The target of another series is Tubulin (Homo sapiens) (UniProt P68371+Q9H4B7+P0DPH7+P68366+Q13509+Q71U36+P04350+Q3ZCM7+P07437+P68363+Q9BQE3+Q6PEY2+Q13885+Q9BVA1+Q9BUF5). As to the kind of experiment: Inhibition of tubulin polymerization (unknown origin) at 3 uM measured after 1 hr relative to control. The format is protein-complex assay. Summed up: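 Fluorescence-based tubulin polymerization kit: tubulin, GTP and tubulin glycerol buffer mixed and added to compound (from 10x stocks), enhancer and inhibitor reference standards, and blanks in a plate prewarmed to 37 °C. Read kinetically for 1 h at ex 360/em 450 nm.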

The test system of another series is HeLa. Kind of series: Cytotoxicity against human HeLa cells assessed as reduction in cell viability. The format is functional, cell-based.
A short description of series [1]: Cytotoxicity against human BEAS-2B cells assessed as reduction in cell viability measured after 48 hrs by MTT assay. The format is toxicity, cell-based. The procedure, abridged:
(§1)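 Cells kept in medium with 10% FBS and 1% antibiotic–antimycotic at 37 °C, 5% CO2. Seeded at 3000–4000 cells/well, grown overnight, then given fresh medium with a range of concentrations (diluted from 10 mM DMSO stocks) for 48 h. MTT (0.5 mg/mL) added for 3–4 h at 37 °C. Formazan dissolved in DMSO and absorbance read at 570 nm.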
On the technique in general: Tetrazolium dyes change colour on reduction, which living cells bring about.

A further series relates to B16-F10. Kind of series: Cytotoxicity against mouse B16-F10 cells assessed as reduction in cell viability measured after 48 hrs by MTT assay. To be noted: B16-F10, 48 h. The format is functional, cell-based. The procedure, abridged: as §1
The subject of series [2] is SK-MEL-28. As to the kind of experiment: Induction of cell cycle arrest in human SK-MEL-28 cells assessed as accumulation of cells at G0/G1 phase at 4.13 uM incubated for 48 hrs by flow cytometry (reference value: 79.59%). The format is functional.
Another series concerns HCT-116. Kind of series: Cytotoxicity against human HCT-116 cells assessed as reduction in cell viability measured after 48 hrs by MTT assay. The format is functional, cell-based. The note with it: HCT-116, 48 h. Summed up: as §1
In another series the test system is A549. As to the kind of experiment: Cytotoxicity against human A549 cells assessed as reduction in cell viability measured after 48 hrs by MTT assay. The format is functional, cell-based. To be noted: A549, 48 h. Summed up:
as §1

Series [3] relates to SK-MEL-28. As to the kind of experiment: Induction of cell cycle arrest in human SK-MEL-28 cells assessed as accumulation of cells at S phase at 4.13 uM incubated for 48 hrs by flow cytometry (reference value: 6.34%). The format is functional. In general terms: A flow cytometer gives signals particle by particle.
For series [4], the system named is SK-MEL-28. Kind of series: Induction of cell cycle arrest in human SK-MEL-28 cells assessed as accumulation of cells at G2/M phase at 4.13 uM incubated for 48 hrs by flow cytometry (reference value: 13.14%). The format is functional.
For series [5], the system named is SK-MEL-28. As to the kind of experiment: Cytotoxicity against human SK-MEL-28 cells assessed as reduction in cell viability measured after 48 hrs by MTT assay. Type of series: functional, cell-based. The note with it: SK-MEL-28, 48 h. The procedure, abridged:
as §1

The test system of series [6] is HCT-15. As to the kind of experiment: Cytotoxicity against human HCT-15 cells assessed as reduction in cell viability. The format is functional, cell-based.
For series [7], the system named is HCT-15. As to the kind of experiment: Cytotoxicity against human HCT-15 cells assessed as reduction in cell viability incubated for 4 hrs by MTT assay. Type of series: functional, cell-based. To be noted: HCT-15, 4 h.

What is called IC50 is the midpoint of a concentration-inhibition curve. `CCOc1ccc(-c2n[nH]cc2-c2cc(OC)c(OC)c(OC)c2)cc1` yielded a concentration for half-maximal inhibition (IC50) at Tubulin of 0.35 µM.
What is called inhibition is the drop in the measured response relative to a control, in per cent. A high value points to strong suppression. `CC(=O)O[C@H]1C(=O)[C@@]2(C)[C@H]([C@H](OC(=O)c3ccccc3)[C@]3(O)C[C@H](OC(=O)[C@H](O)[C@@H](NC(=O)c4ccccc4)c4ccccc4)C(C)=C1C3(C)C)[C@]1(OC(C)=O)CO[C@@H]1C[C@@H]2O`: the inhibition against Tubulin (Homo sapiens) was 60%.
As for `COc1cc(NC(=O)/C=C/c2cc(-c3cc(OC)c(OC)c(OC)c3)n[nH]2)cc(OC)c1OC`, the 50% inhibitory concentration (IC50) in the series with HeLa is 0.4 µM.
With `CCN(CC)CCNC(=O)c1c(C)[nH]c(/C=C2\C(=O)Nc3ccc(F)cc32)c1C` [SUNITINIB], the IC50 at 48 h in series [1] turned out to be 6.09 µM. In addition, the concentration for half-maximal inhibition (IC50) was determined as 15.3 µM in the series with B16-F10, 10.7 µM in the series with HCT-116, 5.73 µM with A549 and 4.13 µM with SK-MEL-28 [5]. The Activity turned out to be 76.33% in the series on SK-MEL-28 [2], 5.09% in the series with SK-MEL-28 [3] and 17.92% with SK-MEL-28 [4].
For `COc1ccc(CC/N=C2/NC(=O)/C(=C\c3c[nH]c4ccc(Br)cc34)S2)cc1`, the half-inhibitory concentration (IC50) in the series with HCT-15 [6] and with HCT-15 [7] was 0.92 µM in each case.
